Data set [1] deals with enterovirus D68. Kind of data set: Antiviral activity against Enterovirus-D68 STL-2014-12 infected in human RD cells assessed as reduction in virus induced cytopathic effect by measuring ATP level incubated for 72 hrs by cell titer-glo luminescent cell viability assay. The format is functional, organism-based. The following applies: Enterovirus D, STL-2014-12, RD, 72 h. The essentials:
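RD cells seeded at 1.5 × 10^4/well and grown 24 h, then given 100 TCID50 virus plus compound in 3-fold dilutions (0.01–200 μM). DMSO control. Incubated 37 °C for 72 h; ATP read by CellTiter-Glo luminescence and normalized to uninfected and infected controls. EC50 is the concentration giving 50% CPE reduction. Strains: STL-2014-12, US/KY/14-18953, US/MO/14-18947, Fermon.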
For orientation: Protection from cytopathic effect is a common read-out in antiviral testing.

The nature of data set [2]: Selectivity index, ratio of CC50 for human RD cells to EC50 for Enterovirus-D68 STL-2014-12 infected in human RD cells to. The format is toxicity, cell-based. The following applies: for selectivity ratio: RD cells, read-out: Ratio CC50/EC50. The essentials:
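EC50 came from a CPE reduction assay. RD cells (1.5 × 10^4 per well, grown 24 h) were infected with 100 TCID50 of the named strain and given 3-fold dilutions from 0.01 to 200 μM. After 72 h at 37 °C, ATP was read by CellTiter-Glo and normalized to infected and uninfected controls. CC50 came from uninfected cells under the same dilutions, 72 h and ATP readout. SI = CC50/EC50.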

The test system of data set [3] is RD. Kind of data set: Cytotoxicity against human RD cells assessed as inhibition of cell viability by measuring ATP level incubated for 72 hrs by cell titer-glo luminescent cell viability assay. It counts as functional. The essentials:
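Uninfected RD cells seeded at 1.5 × 10^4/well and grown 24 h, then exposed to compound in 3-fold dilutions (0.01–200 μM), with DMSO as cell control. ATP read by CellTiter-Glo luminescence after 72 h; CC50 is the 50% cytotoxic concentration.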
In general terms: Cellular ATP, detected with luciferase, serves as a proxy for viable cell number.

Molecules are shown by their SMILES. A value given as a limit tells only on which side of the number the result lay.

What is called EC50 is the midpoint of the concentration-response curve. As usually defined, the CC50 is the concentration that lowers cell viability or growth by half. In the case of `Fc1ccc(-c2ccc3ncc(-c4noc(C(F)(F)F)n4)cc3c2)cc1`, the EC50 in data set [1] amounted to 1.22 µM. Besides, the selectivity ratio in data set [2] was greater than 6. Besides, in data set [3], the CC50 was greater than 7.4 µM.
Consider `CCc1nc(-c2cnc3ccc(-c4ccc(C)cc4)cc3c2)no1`, for which the EC50 in data set [1] amounted to 0.61 µM. In addition, in data set [2], the selectivity ratio was greater than 12. Moreover, in data set [3], the half-maximal cytotoxic concentration (CC50) was greater than 7.4 µM.
The like results for `CCc1nc(-c2cnc3ccc(-c4ccc(N5CCOCC5)cc4)cc3c2)no1` were, in that order, 11.8 µM, greater than 17 and greater than 200 µM.
`CC(C)c1ccc(-c2ccc3ncc(-c4noc(C(F)(F)F)n4)cc3c2)cc1`: the EC50 in data set [1] turned out to be 5.08 µM. The selectivity ratio in data set [2] is greater than 39. In addition, in data set [3], the CC50 was greater than 200 µM.
Taken in the same sequence, the figures for `CCOC(=O)c1cnc2ccc(-c3ccc(C(C)C)cc3)cc2c1` were 1.05 µM, greater than 2 and greater than 7.4 µM.
Take `FC(F)(F)c1nc(-c2cnc3ccc(-c4ccc(N5CCOCC5)cc4)cc3c2)no1`: the EC50 in data set [1] turned out to be 33.9 µM. Also, the selectivity ratio in data set [2] was greater than 1. Moreover, the CC50 in data set [3] is greater than 22.2 µM.
In the case of `CCc1ccc(-c2ccc3ncc(-c4noc(C)n4)cc3c2)cc1`, in data set [1], the EC50 came out at 0.47 µM. Moreover, the selectivity ratio in data set [2] is greater than 16. In data set [3], the CC50 was greater than 7.4 µM.
Turning to `CCc1nc(-c2cnc3ccc(-c4ccccc4)cc3c2)no1`, in data set [1], the concentration for a half-maximal effect (EC50) was determined as 0.17 µM. In data set [2], the selectivity ratio was greater than 44. In data set [3], the CC50 is greater than 7.4 µM.
The like results for `CC(C)(C)c1nc(-c2cnc3ccc(-c4ccc(N)cc4)cc3c2)no1` were, in that order, 4.22 µM, greater than 2 and greater than 7.4 µM.
As for `CCc1nc(-c2cnc3ccc(-c4ccc(N)cc4)cc3c2)no1`, the EC50 in data set [1] came out at 0.1 µM. Also, the “Ratio CC50/EC50” value in data set [2] is greater than 25. For the same molecule, the CC50 in data set [3] was greater than 2.5 µM.
With `Cc1ccc(-c2ccc3ncc(-c4noc(C(F)(F)F)n4)cc3c2)cc1`, in data set [1], the EC50 was found to be 0.45 µM. Besides, the selectivity ratio in data set [2] is greater than 49. Also, the CC50 in data set [3] is greater than 22.2 µM.
Taken in the same sequence, the figures for `CCOC(=O)c1cnc2ccc(-c3ccccc3N)cc2c1` were 6.26 µM, greater than 1 and greater than 7.4 µM.
The like results for `CCCCc1nc(-c2cnc3ccc(-c4ccc(N)cc4)cc3c2)no1` were, in that order, 0.71 µM, greater than 3 and greater than 2.5 µM.
Taken in the same sequence, the figures for `CCCc1ccc(-c2ccc3ncc(-c4noc(C)n4)cc3c2)cc1` were 0.78 µM, greater than 10 and greater than 7.4 µM.
Turning to `CCc1nc(-c2cnc3ccc(-c4ccc(OC)cc4)cc3c2)no1`, in data set [1], the half-maximal effective concentration (EC50) stood at 0.19 µM. Besides, the selectivity ratio in data set [2] was greater than 13. Besides, the CC50 in data set [3] was greater than 2.5 µM.
Taken in the same sequence, the figures for `Nc1ccc(-c2ccc3ncc(-c4noc(C(F)(F)F)n4)cc3c2)cn1` were 0.18 µM, greater than 14 and greater than 2.5 µM.
In the case of `CCCc1nc(-c2cnc3ccc(-c4ccc(N)cc4)cc3c2)no1`, the EC50 in data set [1] came to 0.41 µM. Further, in data set [2], the selectivity ratio was greater than 2. For the same molecule, the CC50 in data set [3] is greater than 0.8 µM.
Consider `Cc1ccc(-c2ccc3ncc(-c4noc(C)n4)cc3c2)cc1`, for which the EC50 in data set [1] turned out to be 0.57 µM. In addition, the selectivity ratio in data set [2] is greater than 13. Further, in data set [3], the CC50 is greater than 7.4 µM.
Taken in the same sequence, the figures for `CCc1nc(-c2cnc3ccc(-c4ccc(NC(C)=O)cc4)cc3c2)no1` were 0.33 µM, greater than 22 and greater than 7.4 µM.
`CCOC(=O)c1cnc2ccc(-c3ccc(N)cc3)cc2c1`: in data set [1], the 50% effective concentration (EC50) came to 0.47 µM. Moreover, the selectivity ratio in data set [2] is greater than 16. Besides, in data set [3], the CC50 is greater than 7.4 µM.
For the molecule `CCc1nc(-c2cnc3ccc(-c4ccc(O)cc4)cc3c2)no1`, in data set [1], the half-maximal effective concentration (EC50) is 0.19 µM. For the same molecule, the selectivity ratio in data set [2] was greater than 13. Further, the CC50 in data set [3] is greater than 2.5 µM.
For the molecule `COc1ccc(-c2ccc3ncc(-c4noc(C)n4)cc3c2)cc1`, the EC50 in data set [1] was determined as 0.51 µM. The selectivity ratio in data set [2] was greater than 131. Besides, the CC50 in data set [3] is greater than 66.7 µM.
The like results for `CCCCc1ccc(-c2ccc3ncc(-c4noc(C)n4)cc3c2)cc1` were, in that order, 0.59 µM, greater than 4 and greater than 2.5 µM.
The like results for `CCc1nc(-c2cnc3ccc(-c4ccc(Cl)cc4)cc3c2)no1` were, in that order, 3.02 µM, greater than 7 and greater than 22.2 µM.
Turning to `CCCCc1ccc(-c2ccc3ncc(-c4noc(CC)n4)cc3c2)cc1`, the concentration for a half-maximal effect (EC50) in data set [1] was determined as 0.18 µM. Further, the selectivity ratio in data set [2] was greater than 41. Further, in data set [3], the CC50 was greater than 7.4 µM.
Taken in the same sequence, the figures for `CCc1nc(-c2cnc3ccc(-c4cccc(N)c4)cc3c2)no1` were 0.17 µM, greater than 44 and greater than 7.4 µM.
Regarding `CCc1ccc(-c2ccc3ncc(-c4noc(CC)n4)cc3c2)cc1`, in data set [1], the concentration giving a half-maximal response (EC50) is 0.59 µM. In data set [2], the selectivity ratio is greater than 38. In addition, in data set [3], the CC50 is greater than 22.2 µM.
Taken in the same sequence, the figures for `CCCCc1ccc(-c2ccc3ncc(C(=O)OCC)cc3c2)cc1` were 0.85 µM, greater than 9 and greater than 7.4 µM.
Taken in the same sequence, the figures for `CCOC(=O)c1cnc2ccc(-c3ccccc3)cc2c1` were 0.9 µM, greater than 8 and greater than 7.4 µM.
As for `CCc1nc(-c2cnc3ccc(-c4ccccc4N)cc3c2)no1`, the EC50 in data set [1] was 2.35 µM. Moreover, the selectivity ratio in data set [2] is 9. Further, the CC50 in data set [3] stood at 2.35 µM.
For the molecule `CN(C)c1ccc(-c2ccc3ncc(-c4noc(C(F)(F)F)n4)cc3c2)cc1`, the EC50 in data set [1] came to 1.35 µM. Further, the selectivity ratio in data set [2] was greater than 16. Besides, the CC50 in data set [3] was greater than 22.2 µM.
Taken in the same sequence, the figures for `Cc1nc(-c2cnc3ccc(-c4ccccc4)cc3c2)no1` were 0.22 µM, greater than 11 and greater than 2.5 µM.
Taken in the same sequence, the figures for `Cc1nc(-c2cnc3ccc(-c4ccc(N)cc4)cc3c2)no1` were 0.28 µM, greater than 9 and greater than 2.5 µM.
Taken in the same sequence, the figures for `CC(C)c1nc(-c2cnc3ccc(-c4ccc(N)cc4)cc3c2)no1` were 0.4 µM, greater than 2 and greater than 0.8 µM.
`CCc1nc(-c2cnc3ccc(-c4ccc(N)c(Cl)c4)cc3c2)no1`: the half-maximal effective concentration (EC50) in data set [1] turned out to be 0.61 µM. For the same molecule, the selectivity ratio in data set [2] was greater than 12. In addition, in data set [3], the CC50 was greater than 7.4 µM.
Taken in the same sequence, the figures for `CCc1nc(-c2cnc3ccc(-c4ccc(N)nc4)cc3c2)no1` were 0.12 µM, greater than 555 and greater than 66.7 µM.
Regarding `CCc1nc(-c2cnc3ccc(-c4ccc(F)cc4)cc3c2)no1`, the EC50 in data set [1] amounted to 0.33 µM. In addition, in data set [2], the selectivity ratio was greater than 22. Moreover, the CC50 in data set [3] is greater than 7.4 µM.
Take `CCOC(=O)c1cnc2ccc(-c3cccc(N)c3)cc2c1`: the EC50 in data set [1] amounted to 6.73 µM. Moreover, the selectivity ratio in data set [2] was greater than 1. In data set [3], the half-maximal cytotoxic concentration (CC50) was greater than 7.4 µM.
The like results for `CCCc1ccc(-c2ccc3ncc(C(=O)OCC)cc3c2)cc1` were, in that order, 1.29 µM, greater than 6 and greater than 7.4 µM.
`Cc1nc(-c2cnc3ccc(-c4ccc(O)cc4)cc3c2)no1`: in data set [1], the EC50 was found to be 0.46 µM. In data set [2], the selectivity ratio was greater than 5. In addition, in data set [3], the CC50 is greater than 2.5 µM.
Taken in the same sequence, the figures for `Cc1nc(-c2cnc3ccc(-c4ccc(N)nc4)cc3c2)no1` were 0.51 µM, greater than 15 and greater than 7.4 µM.
For `CCCc1ccc(-c2ccc3ncc(-c4noc(CC)n4)cc3c2)cc1`, in data set [1], the EC50 stood at 0.53 µM. In addition, in data set [2], the selectivity ratio is greater than 14. In addition, the 50% cytotoxic concentration (CC50) in data set [3] is greater than 7.4 µM.
As to `FC(F)(F)c1nc(-c2cnc3ccc(-c4ccccc4)cc3c2)no1`, the EC50 in data set [1] came to 0.75 µM. For the same molecule, the selectivity ratio in data set [2] is greater than 30. In data set [3], the CC50 was greater than 22.2 µM.
The like results for `CCCCc1ccc(-c2ccc3ncc(-c4noc(C(F)(F)F)n4)cc3c2)cc1` were, in that order, 0.19 µM, greater than 39 and greater than 7.4 µM.
The like results for `FC(F)(F)c1nc(-c2cnc3ccc(-c4ccc(Cl)cc4)cc3c2)no1` were, in that order, 24.3 µM, greater than 8 and greater than 200 µM.

The record behind these values is ChEMBL document CHEMBL5214977, “Discovery and Optimization of Quinoline Analogues as Novel Potent Antivirals against Enterovirus D68” (J Med Chem, 2022).
